This is an account of results in ChEMBL document CHEMBL3414501, “New platelet aggregation inhibitors based on pyridazinone moiety” (Eur J Med Chem, 2015).

Calls of active or inactive are those of the source. The rule behind the calls is not given here.

Common to all, as to format: functional, cell-based
Experiment [1] is described as follows: Antiplatelet activity in human platelet assessed as inhibition of collagen-induced platelet aggregation incubated for 5 mins prior to collagen challenge measured over 5 mins by turbidimetric method. The essentials:
(§1)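 Washed human platelets from buffy coat, resuspended in Tyrode-HEPES pH 7.4 with 2 mM CaCl2. Compound in DMSO preincubated with platelets, then collagen (2-4 μg/mL), CRP, thrombin, U-46619 or ionomycin added. Light transmission followed over 5 min in a dual-channel aggregometer (Born turbidimetry); aggregation taken as maximal transmission change. Non-collagen agonists tested at 20 μM compound; at least four experiments in duplicate.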

The test system of experiment [2] is Platelet. Nature of the experiment: Antiplatelet activity in human platelet assessed as inhibition of CRP-XL-induced activated Gp2b/3a expression incubated for 5 mins prior to CRP-XL challenge measured after 15 mins by flow cytometry. The essentials: (§2)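 Washed platelets from donor buffy coat in modified Tyrode-HEPES (pH 7.4, 2 mM Ca2+), pre-incubated 5 min with DMSO or compound. Flow cytometry: CRP-XL stimulation with FITC-PAC-1 for 15 min at room temperature, 10,000 events, PAC-1 mean fluorescence and % positive platelets. Phosphotyrosine: CRP-XL 5 μg/mL, SDS/EDTA (2%/1 mM final) lysates, immunodot blot with 4G10, HRP secondary, chemiluminescence.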

For experiment [3], the system named is Platelet. Description: Antiplatelet activity in human platelet assessed as inhibition of CRP-XL-induced platelet aggregation at 20 uM incubated for 5 mins prior to CRP-XL challenge measured over 5 mins by […]. The method, boiled down:
as §1

Experiment [4] has as its system Platelet. Nature of the experiment: Antiplatelet activity in human platelet assessed as inhibition of ionomycin-induced platelet aggregation at 20 uM incubated for 5 mins prior to U-46619 challenge measured over 5 mins by […]. As to conditions: in the assay text read “ionomycin challenge” for “U-46619 challenge”. The essentials:
as §1

Experiment [5] deals with Platelet. Nature of the experiment: Antiplatelet activity in human platelet assessed as inhibition of thrombin-induced platelet aggregation at 20 uM incubated for 5 mins prior to thrombin challenge measured over 5 mins by […]. The method, boiled down: as §1
For experiment [6], the system named is Platelet. Description: Antiplatelet activity in human platelet assessed as inhibition of U-46619-induced platelet aggregation at 20 uM incubated for 5 mins prior to U-46619 challenge measured over 5 mins by […]. The method, boiled down: as §1
In experiment [7] the test system is Platelet. Nature of the experiment: Antiplatelet activity in human platelet assessed as inhibition of CRP-XL-induced phosphotyrosine level incubated for 5 mins prior to CRP-XL challenge measured after 5 mins by immunodot blot analysis. The method, boiled down:
as §2

As a reminder, the IC50 is the point on the concentration scale where inhibition reaches its midpoint. As to `O=c1cc(COCc2ccccc2)cnn1Cc1ccccc1`, the half-maximal inhibitory concentration (IC50) in experiment [1] came out at 3.75 µM.

As for `O=c1c(COCc2ccccc2)ccnn1Cc1ccccc1`, the concentration for half-maximal inhibition (IC50) in experiment [1] is 17.5 µM. For `O=c1cc2c(n[nH]1)CCCO2`, the half-inhibitory concentration (IC50) in experiment [1] is more than 100 µM. On the same count and under the same terms, the figure for `O=C1CC2OCCC2=NN1` (configuration not stated) is 70.6 µM; for `O=c1cc(CBr)cnn1Cc1ccccc1` it is more than 100 µM. The same measure, in the same setting: the figure for `O=c1c(CO)ccnn1Cc1ccccc1` is more than 100 µM; for `O=c1cc(CO)cnn1Cc1ccccc1` it is more than 100 µM. In the case of `CC(C)(C)[Si](OCc1cnn(Cc2ccccc2)c(=O)c1)(c1ccccc1)c1ccccc1`, the inhibition entry in the experiment with Platelet [2] and in the experiment on Platelet [3] was “Active” in each case. Also, the inhibition result in the experiment on Platelet [4], with Platelet [5] and in the experiment on Platelet [6] was “inactive” each time. Also, the IC50 in experiment [1] amounted to 0.55 µM. The inhibition result in the experiment on Platelet [7] is “Dose-dependent effect”.

As for `CC(C)(C)[Si](OCc1ccnn(Cc2ccccc2)c1=O)(c1ccccc1)c1ccccc1`, in experiment [1], the IC50 turned out to be 1.31 µM.

Consider `O=c1c(CBr)ccnn1Cc1ccccc1`, for which, in experiment [1], the IC50 was more than 100 µM. Same read-out and setting: the figure for `O=C1CC2OCCCC2=NN1` (configuration not stated) is more than 100 µM.
